# Data published in ChEMBL document CHEMBL3763071, “Selective Human Estrogen Receptor Partial Agonists (ShERPAs) for Tamoxifen-Resistant Breast Cancer” (J Med Chem, 2016).
# The source made the active and inactive calls. The rule behind the calls is not given here.
# Key:
# Estrogen receptor [1] = target: T1, Estrogen receptor (Homo sapiens, UniProt P03372); experiment: Agonist activity at estrogen receptor alpha in human MCF7:WS8 cells after 18 hrs by dual luciferase reporter assay; assay type: cell-based
# T1 sequence (P03372 whole entry): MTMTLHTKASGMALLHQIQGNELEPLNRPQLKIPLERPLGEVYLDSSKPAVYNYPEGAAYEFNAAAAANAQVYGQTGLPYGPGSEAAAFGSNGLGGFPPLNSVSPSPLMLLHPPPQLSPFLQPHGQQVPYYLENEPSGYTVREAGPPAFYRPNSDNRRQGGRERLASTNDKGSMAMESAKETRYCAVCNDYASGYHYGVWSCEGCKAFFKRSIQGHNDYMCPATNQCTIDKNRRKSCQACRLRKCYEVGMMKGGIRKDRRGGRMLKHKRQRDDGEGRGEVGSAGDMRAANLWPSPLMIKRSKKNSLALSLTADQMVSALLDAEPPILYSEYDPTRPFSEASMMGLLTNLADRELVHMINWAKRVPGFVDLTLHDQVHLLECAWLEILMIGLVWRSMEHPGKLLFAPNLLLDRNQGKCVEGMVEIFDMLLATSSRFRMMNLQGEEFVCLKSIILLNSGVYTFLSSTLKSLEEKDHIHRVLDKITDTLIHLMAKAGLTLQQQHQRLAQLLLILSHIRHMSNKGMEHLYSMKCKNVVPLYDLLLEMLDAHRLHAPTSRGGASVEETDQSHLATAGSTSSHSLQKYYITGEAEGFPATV
# MCF7:5C [2] = experiment: (§1) Antiproliferative activity against tamoxifen resistant human MCF7:5C cells assessed as inhibition of cell growth at 1 nM after 9 days by MTS assay; assay type: functional
# Outline: (§2)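 Tamoxifen-resistant MCF-7:5C cells (long-term estrogen-deprived MCF-7:ws8, phenol red-free RPMI with charcoal-dextran FBS) seeded 5000/well overnight, treated at 1, 10 or 100 nM with renewal every 3 days. […] Triplicates in at least three passages.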
# MCF7:5C [3] = experiment: (§3) Antiproliferative activity against tamoxifen resistant human MCF7:5C cells assessed as inhibition of cell growth at 10 nM after 9 days by MTS assay; assay type: functional; outline: as §2
# [4] = (§4) Antiproliferative activity against tamoxifen resistant human MCF7:5C cells assessed as inhibition of cell growth at 100 nM after 9 days by MTS assay; assay type: functional; details: 216 h; outline: as §2
# [5] = Cytotoxicity against human MCF7:WS8 cells at 0.1 to 1 uM after 3 days by MTT assay; assay type: cell-based; details: mcf7:ws8, 72 h
# [6] = as §3; assay type: functional; details: 216 h; outline: as §2
# [7] = as §1; assay type: functional; details: 216 h; outline: as §2
# MCF7:5C [8] = experiment: as §4; assay type: functional; outline: as §2
# Estrogen receptor [9] = target: T1, Estrogen receptor; experiment: Partial agonist activity at ERalpha in human MCF7:WS8 cells after 18 hrs by luciferase reporter gene assay; assay type: cell-based
# Outline: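 MCF-7:ws8 cells kept in stripped medium 3 days, then transiently co-transfected (6 h) with 3×ERE-firefly luciferase and pRL-TK Renilla plasmids. […] EC50 and Emax derived; mean ± s.e.m. from at least three passages.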
# [10] = target: T2, Estrogen receptor (Homo sapiens) (UniProt P03372); experiment: Antagonist activity at ERalpha in human MCF7:WS8 cells assessed as E2-induced ERE activation after 18 hrs by luciferase reporter gene assay; assay type: cell-based
# T2 sequence (whole entry): T1 sequence (P03372 whole entry)
# Outline: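 ERE-luciferase reporter in MCF-7:ws8 cells held in stripped medium 3 days, co-transfected with 3×ERE (Xenopus vitellogenin A2)-firefly luciferase and pRL-TK Renilla plasmids for 6 h. […] Average of three passages.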
# [11] = target: T2, Estrogen receptor (Homo sapiens); experiment: Partial agonist activity at biotinylated ERalpha LBD (unknown origin) assessed as inhibition of E2-induced SRC3 coactivator recruitment after 1 hr by TR-FRET assay
# [12] = target: T2, Estrogen receptor (Homo sapiens); experiment: Partial agonist activity at biotinylated ERalpha LBD (unknown origin) assessed as increase in SRC3 coactivator recruitment after 1 hr by TR-FRET assay
# Outline: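 Biotinylated ERα LBD (1 nM) premixed with streptavidin-terbium (0.25 nM). Fluorescein-labelled SRC3 was titrated with ligand at 20 μM. Incubation ran 1 h at room temperature in the dark. Read-out was TR-FRET: excitation 340 nm, emission 495 and 520 nm, 100-μs delay. Background from parallel wells without LBD was subtracted, and signal was plotted against log SRC3.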
# T47D:A18 = experiment: Antitumor activity against tamoxifen resistant human T47D:A18 cells overexpressing PKC-alpha xenografted into BALB/c athymic mouse assessed as reduction in tumor size at 100 mg/kg administered via oral gavage daily measured upto 2 weeks; assay type: functional, organism-based
# Outline: (§5)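 T47D:A18/PKCα xenografts established 12 weeks before dosing. Compound given orally at 100 mg/kg daily for 2 weeks in 0.1% Tween 80/10% PEG400/0.5% CMC, plus drinking water replaced by hydrogel suspension at 0.25 mg/mL. Tumor area (length/2 × width/2 × π) by calipers weekly; uteri excised and weighed at sacrifice (control n = 4, treated n = 6).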
# Mus musculus = experiment: Toxicity in BALB/c athymic mouse xenografted with tamoxifen-resistant human T47D:A18 cells overexpressing PKC-alpha assessed as uterine weight at 100 mg/kg administered via oral gavage daily; assay type: organism-based; details: in vivo; outline: as §5
# [13] = target: T2, Estrogen receptor (Homo sapiens); experiment: Partial agonist activity at estrogen receptor alpha in human MCF7:WS8 cells at 100 nM after 6 hrs in presence of 100 nM GPR30 inhibitor G15 by luciferase reporter gene assay; assay type: cell-based
Structure (SMILES),EC50 (Estrogen receptor [1]; read-out: EC50),inhibition (MCF7:5C [2]),inhibition (MCF7:5C [3]),inhibition at 0.1 µM [4],Activity [5],inhibition at 0.01 µM [6],inhibition at 0.001 µM [7],other results
Oc1ccc2c(-c3ccc(F)cc3)c(Oc3ccc(F)cc3)sc2c1,36.8 nM,inactive,inactive,86.6%,Non-toxic,,,
O=C(c1sc2cc(O)ccc2c1-c1ccc(F)cc1)C1CC1,13.9 nM,inactive,,146%,Non-toxic,79.6%,,
Cc1ccc(C(=O)c2c(-c3ccc(O)cc3)sc3cc(O)ccc23)cc1,2.6 nM,,,109%,Non-toxic,60.2%,11.5%,
N#Cc1ccc(C(=O)c2sc3cc(O)ccc3c2-c2ccc(F)cc2)cc1,58.7 nM,,,64.2%,Non-toxic,,2%,
CS(=O)(=O)c1ccc(C(=O)c2sc3cc(O)ccc3c2-c2ccc(F)cc2)cc1,436 nM,inactive,inactive,18.9%,Non-toxic,,,
Oc1ccc(Oc2c(-c3ccc(F)cc3)sc3cc(O)ccc23)cc1,6.2 nM,inactive,inactive,,Non-toxic,,,inhibition (MCF7:5C [8]): inactive
C#Cc1ccc(C(=O)c2sc3cc(O)ccc3c2-c2ccc(F)cc2)cc1,5.3 nM,,,85.6%,Non-toxic,79.9%,31.4%,EC50 (Estrogen receptor [9]): 5.3 nM; inhibition [10]: Dose-dependent effect; Activity [11]: Active; Activity [12]: Active; Activity (T47D:A18): Active
O=C(c1ccc(C(F)(F)F)cc1)c1c(-c2ccc(F)cc2)sc2cc(O)ccc12,61.5 nM,,,108%,Non-toxic,69.7%,55.6%,
O=C(c1ccc(C(F)(F)F)cc1)c1c(-c2ccc(Cl)cc2)sc2cc(O)ccc12,121 nM,inactive,inactive,,Non-toxic,,,inhibition (MCF7:5C [8]): inactive
O=C(c1sc2cc(O)ccc2c1-c1ccc(F)cc1)C1CCCCC1,1 nM,,,147%,Non-toxic,134%,21.4%,
O=C(c1ccc(O)cc1)c1sc2cc(O)ccc2c1-c1ccc(F)cc1,0.2 nM,,,100%,Non-toxic,99.8%,95.4%,
O=C(c1ccc(C(F)(F)F)cc1)c1sc2cc(O)ccc2c1-c1ccc(F)cc1,5.2 nM,inactive,,88.6%,Non-toxic,15.4%,,Activity (T47D:A18): Active; Activity (Mus musculus): Non-toxic
Oc1ccc2c(-c3ccc(F)cc3)c(Oc3ccc(F)c(F)c3)sc2c1,33.4 nM,inactive,inactive,84.6%,Non-toxic,,,
O=C(c1ccc(F)cc1)c1sc2cc(O)ccc2c1-c1ccc(F)cc1,18.5 nM,inactive,,131%,Non-toxic,32.4%,,
Oc1ccc2c(-c3ccc(F)cc3)csc2c1,,,,,,,,EC50 (Estrogen receptor [1]): Not Active
Cc1ccc(C(=O)c2sc3cc(O)ccc3c2-c2ccc(F)cc2)cc1,717 nM,,,110%,Non-toxic,7.4%,13.3%,
Oc1ccc2c(-c3ccc(F)cc3)c(Oc3ccc(Cl)cc3)sc2c1,76.1 nM,inactive,inactive,30.7%,Non-toxic,,,EC50 (Estrogen receptor [9]): 76.1 nM; inhibition [10]: Dose-dependent effect
Oc1ccc2cc(-c3ccc(F)cc3)sc2c1,,,,,,,,EC50 (Estrogen receptor [1]): Not Active
Oc1ccc(Oc2sc3cc(O)ccc3c2-c2ccc(F)cc2)cc1 [TTC-352],0.8 nM,,,123%,Non-toxic,104%,50.6%,Activity [13]: Active; EC50 (Estrogen receptor [9]): 0.8 nM; inhibition [10]: Dose-dependent effect; Activity [11]: Active; Activity [12]: Active
CN(C)c1ccc(C(=O)c2sc3cc(O)ccc3c2-c2ccc(F)cc2)cc1,30.6 nM,,,111%,Non-toxic,15.1%,4.1%,
O=C(c1ccc(OCCN2CCCCC2)cc1)c1c(-c2ccc(O)cc2)sc2cc(O)ccc12 [RALOXIFENE],,inactive,inactive,,Non-toxic,,,inhibition (MCF7:5C [8]): inactive
